Several values for one entry are separate records, joined by “and”; a condition that tells them apart may be missing. Equal entries are not always repeated.
Test system: Mus musculus
Assay: Tested for its effect on testes weight 3 days after single sub cutaneous dose (30 mg/kg)
Assay type: functional, Testis
In short: (§1)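 Single subcutaneous injection, 10 mL/kg, to male CD-1 mice (5 per dose) in ethanol/Tween-20/water (3:7:90, v/v/v) on day 0. Mice were killed at 72 h; testes were weighed and histology scored for spermatogenic index (0–6). Results are % reduction from the vehicle control, with a 30 mg/kg positive control group. Dunnett's one-tailed t-test.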

Compound | Reduction [%]
CCCOC(=O)c1ccc([C@@H]2c3cc(C)ccc3[C@H]3CN(CC)CC[C@@H]23)cc1.Cl | 17
CCN1CC[C@H]2[C@H](c3ccc(CO)cc3)c3cc(C)ccc3[C@H]2C1.Cl | 6
CCN1CC[C@H]2[C@H](c3ccc(C(=O)O)cc3)c3cc(C)ccc3[C@H]2C1.Cl (stereo in doubt; 10k) | 17

Test system: Mus musculus
Assay: Tested for its effect on spermatogenic index 3 days after single oral dose (10 mg/kg)
Assay type: functional
In short: (§2)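 Male CD-1 (ICR) mice, 7 weeks old on arrival, 5 per dose, single gavage of 10 mL/kg on day 0. Vehicle was 0.15 M acetate buffer pH 5, ethanol/Tween-20/water 3:7:90, or 1% Tween-20. Mice were killed with CO2 at 72 h and testes weighed and scored for spermatogenic index (0–6 scale). Results are % reduction versus the vehicle control. Dunnett's one-tailed t-test.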

Compound | Reduction [%]
CCc1ccc2c(c1)[C@@H](c1ccc(C(=O)OC)cc1)[C@@H]1CCN(CC)C[C@H]21.Cl | -4
CCCOC(=O)c1ccc([C@@H]2c3cc(C)ccc3[C@H]3CN(CC)CC[C@@H]23)cc1.Cl | 33
CCN1CC[C@H]2[C@H](c3ccc(CO)cc3)c3cc(C)ccc3[C@H]2C1.Cl | 20
CCN1CC[C@H]2[C@H](c3ccc(C(=O)O)cc3)c3cc(C)ccc3[C@H]2C1.Cl (stereo in doubt; 10k) | 36

Test system: Mus musculus
Assay: Tested for its effect on testes weight 3 days after single oral dose (10 mg/kg)
Assay type: functional, Testis
In short: (§3)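 CD-1 outbred Swiss albino male mice, 5 per dose, single gavage on day 0 at 10 mL/kg. Vehicle was 0.15 M acetate buffer pH 5, ethanol/Tween-20/water (3:7:90), or 1% Tween-20 in water. CO2 euthanasia 72 h later. Testes weighed and histologically scored (spermatogenic index 0–6). Values are % reduction versus the assay's vehicle control. Positive control was 30 mg/kg of the parent compound. Significance by Dunnett's one-tailed t-test, p < 0.05.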

Compound | Reduction [%]
CCc1ccc2c(c1)[C@@H](c1ccc(C(=O)OC)cc1)[C@@H]1CCN(CC)C[C@H]21.Cl | 0
CCCOC(=O)c1ccc([C@@H]2c3cc(C)ccc3[C@H]3CN(CC)CC[C@@H]23)cc1.Cl | 3
CCN1CC[C@H]2[C@H](c3ccc(CO)cc3)c3cc(C)ccc3[C@H]2C1.Cl | 13
CCN1CC[C@H]2[C@H](c3ccc(C(=O)O)cc3)c3cc(C)ccc3[C@H]2C1.Cl (stereo in doubt; 10k) | 24

Test system: Mus musculus
Assay: Tested for its effect on testes weight 3 days after single oral dose (90 mg/kg)
Assay type: functional, Testis
In short: as §3

Compound | Reduction [%]
CCN1CC[C@H]2[C@H](c3ccc(CO)cc3)c3cc(C)ccc3[C@H]2C1.Cl | 4

Test system: Mus musculus
Assay: Tested for its effect on testes weight 3 days after single oral dose (3 mg/kg)
Assay type: functional, Testis
In short: as §2

Compound | Reduction [%]
CCc1ccc2c(c1)[C@@H](c1ccc(C(=O)OC)cc1)[C@@H]1CCN(CC)C[C@H]21.Cl | -18
CCCOC(=O)c1ccc([C@@H]2c3cc(C)ccc3[C@H]3CN(CC)CC[C@@H]23)cc1.Cl | 11
CCN1CC[C@H]2[C@H](c3ccc(C(=O)O)cc3)c3cc(C)ccc3[C@H]2C1.Cl (stereo in doubt; 10k) | 13

Test system: Mus musculus
Assay: Tested for its effect on testes weight 3 days after single sub cutaneous dose (3 mg/kg)
Assay type: functional, Testis
In short: as §1

Compound | Reduction [%]
CCCOC(=O)c1ccc([C@@H]2c3cc(C)ccc3[C@H]3CN(CC)CC[C@@H]23)cc1.Cl | 7
CCN1CC[C@H]2[C@H](c3ccc(C(=O)O)cc3)c3cc(C)ccc3[C@H]2C1.Cl (stereo in doubt; 10k) | 5

Test system: Mus musculus
Assay: Tested for its effect on spermatogenic index 3 days after single oral dose (30 mg/kg)
Assay type: functional
In short: as §3

Compound | Reduction
CCc1ccc2c(c1)[C@@H](c1ccc(C(=O)OC)cc1)[C@@H]1CCN(CC)C[C@H]21.Cl | 23%
CCCOC(=O)c1ccc([C@@H]2c3cc(C)ccc3[C@H]3CN(CC)CC[C@@H]23)cc1.Cl | 56% and 43%
CCN1CC[C@H]2[C@H](c3ccc(CO)cc3)c3cc(C)ccc3[C@H]2C1.Cl | 57%
CCN1CC[C@H]2[C@H](c3ccc(C(=O)O)cc3)c3cc(C)ccc3[C@H]2C1.Cl (stereo in doubt; 10k) | 51% and 35%

Test system: Mus musculus
Assay: Tested for its effect on spermatogenic index 3 days after single oral dose (3 mg/kg)
Assay type: functional
In short: as §2

Compound | Reduction [%]
CCCOC(=O)c1ccc([C@@H]2c3cc(C)ccc3[C@H]3CN(CC)CC[C@@H]23)cc1.Cl | 2

Test system: Mus musculus
Assay: Tested for its effect on spermatogenic index 3 days after single sub cutaneous dose (3 mg/kg)
Assay type: functional
In short: as §1

Compound | Reduction [%]
CCCOC(=O)c1ccc([C@@H]2c3cc(C)ccc3[C@H]3CN(CC)CC[C@@H]23)cc1.Cl | -1
CCN1CC[C@H]2[C@H](c3ccc(C(=O)O)cc3)c3cc(C)ccc3[C@H]2C1.Cl (stereo in doubt; 10k) | 8

Test system: Mus musculus
Assay: Tested for its effect on testes weight 3 days after single sub cutaneous (10 mg/kg)
Assay type: functional, Testis
In short: as §1

Compound | Reduction [%]
CCCOC(=O)c1ccc([C@@H]2c3cc(C)ccc3[C@H]3CN(CC)CC[C@@H]23)cc1.Cl | 10
CCN1CC[C@H]2[C@H](c3ccc(C(=O)O)cc3)c3cc(C)ccc3[C@H]2C1.Cl (stereo in doubt; 10k) | -3

Test system: Mus musculus
Assay: Tested for its effect on spermatogenic index 3 days after single oral dose (3 mg/kg),
Assay type: functional
In short: as §2

Compound | Reduction [%]
CCc1ccc2c(c1)[C@@H](c1ccc(C(=O)OC)cc1)[C@@H]1CCN(CC)C[C@H]21.Cl | 4
CCN1CC[C@H]2[C@H](c3ccc(C(=O)O)cc3)c3cc(C)ccc3[C@H]2C1.Cl (stereo in doubt; 10k) | 2

Test system: Mus musculus
Assay: Tested for its effect on testes weight 3 days after single oral dose (30 mg/kg)
Assay type: functional, Testis
In short: as §3

Compound | Reduction [%]
CCc1ccc2c(c1)[C@@H](c1ccc(C(=O)OC)cc1)[C@@H]1CCN(CC)C[C@H]21.Cl | 8
CCCOC(=O)c1ccc([C@@H]2c3cc(C)ccc3[C@H]3CN(CC)CC[C@@H]23)cc1.Cl | 31
CCN1CC[C@H]2[C@H](c3ccc(CO)cc3)c3cc(C)ccc3[C@H]2C1.Cl | 23
CCN1CC[C@H]2[C@H](c3ccc(C(=O)O)cc3)c3cc(C)ccc3[C@H]2C1.Cl (stereo in doubt; 10k) | 28

Test system: Mus musculus
Assay: Tested for its effect on spermatogenic index 3 days after single sub cutaneous dose (10 mg/kg)
Assay type: functional
In short: as §1

Compound | Reduction [%]
CCCOC(=O)c1ccc([C@@H]2c3cc(C)ccc3[C@H]3CN(CC)CC[C@@H]23)cc1.Cl | 13
CCN1CC[C@H]2[C@H](c3ccc(C(=O)O)cc3)c3cc(C)ccc3[C@H]2C1.Cl (stereo in doubt; 10k) | 27

Test system: Mus musculus
Assay: Tested for its effect on spermatogenic index 3 days after single oral dose (90 mg/kg),
Assay type: functional
In short: as §3

Compound | Reduction [%]
CCN1CC[C@H]2[C@H](c3ccc(CO)cc3)c3cc(C)ccc3[C@H]2C1.Cl | -5
